Assays:
[1] = tested on: Human immunodeficiency virus 2; test: Antiviral activity against HIV2 isolate ROD infected in human CEM cells assessed as inhibition of virus-induced cytopathicity after 4 days by microscopic analysis; format: functional, organism-based; conditions: Human immunodeficiency virus 2, ISOLATE ROD, CCRF-CEM, 96 h
Summary of the method: (§1)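 CEM cells (~3 × 10⁵ cells/mL) infected with ~100 CCID₅₀ virus per mL, seeded into wells with compound dilutions. Syncytia (giant cell) formation scored microscopically after 4 days at 37 °C. EC₅₀ is the concentration protecting cells by 50%. Values are means of two experiments in triplicate.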

[2] = tested on: Human immunodeficiency virus 1; test: Antiviral activity against wild type HIV1 3B infected in human CEM cells assessed as inhibition of virus-induced cytopathicity after 4 days by microscopic analysis; format: functional, organism-based; conditions: Human immunodeficiency virus 1, 3B, CCRF-CEM, 96 h; summary of the method: as §1
[3] = target: Human immunodeficiency virus type 1 reverse transcriptase (Human immunodeficiency virus 1, UniProt Q72547, Y181I); test: Inhibition of HIV1 reverse transcriptase Y181I mutant expressed in Escherichia coli assessed as incorporation of [3H]dTTP into poly(rA)/oligo(dT) by scintillation counting
Summary of the method: (§2)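 The RT was recombinant p66(His)/p51 heterodimer, mutant form, expressed in E. coli. TCA-precipitable radioactivity on GF/C filters was read by scintillation. IC50 is the concentration giving 50% inhibition.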

[4] = target: Human immunodeficiency virus type 1 reverse transcriptase (Human immunodeficiency virus 1, UniProt Q72547, K103N); test: Inhibition of HIV1 reverse transcriptase K103N mutant expressed in Escherichia coli assessed as incorporation of [3H]dTTP into poly(rA)/oligo(dT) by scintillation counting; summary of the method: as §2
[5] = target: Human immunodeficiency virus type 1 reverse transcriptase (Human immunodeficiency virus 1, UniProt Q72547, L100I); test: Inhibition of HIV1 reverse transcriptase L100I mutant expressed in Escherichia coli assessed as incorporation of [3H]dTTP into poly(rA)/oligo(dT) by scintillation counting; summary of the method: as §2
[6] = target: Human immunodeficiency virus type 1 reverse transcriptase (Human immunodeficiency virus 1, UniProt Q72547); test: Inhibition of HIV1 wild type reverse transcriptase expressed in Escherichia coli assessed as incorporation of [3H]dTTP into poly(rA)/oligo(dT) by scintillation counting
Summary of the method: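 Template was poly(rA)/oligo(dT) 10:1 (0.3 μM 3′-OH ends) with 10 μM [³H]dTTP, at 37 °C. TCA-precipitable counts were taken on GF/C filters. IC₅₀ is 50% inhibition of RT activity.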

[7] = tested on: Human immunodeficiency virus 1; test: Antiviral activity against HIV1 clade A UG273 infected in PHA-stimulated human PBMC assessed as inhibition of p24 production after 10 to 12 days by ELISA; format: functional, organism-based; conditions: Human immunodeficiency virus 1, clade A UG273
Summary of the method: (§3)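 PHA-stimulated (2 μg/mL, 3 days, 37 °C) donor PBMC blasts, washed in PBS, seeded 0.5 × 10⁶ cells/well in RPMI 1640 with 10% fetal calf serum and IL-2 (25 units/mL) containing varying compound concentrations; virus added at 250 pg p24/mL final. Supernatant collected days 10-12 and assayed for HIV-1 core antigen.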

[8] = tested on: Human immunodeficiency virus 1; test: Antiviral activity against HIV1 clade B BaL infected in PHA-stimulated human PBMC assessed as inhibition of p24 production after 10 to 12 days by ELISA; format: functional, organism-based; conditions: Human immunodeficiency virus 1, clade B BaL; summary of the method: as §3
[9] = tested on: Human immunodeficiency virus 1; test: Antiviral activity against HIV1 clade C DJ259 infected in PHA-stimulated human PBMC assessed as inhibition of p24 production after 10 to 12 days by ELISA; format: functional, organism-based; conditions: Human immunodeficiency virus 1, clade C DJ259; summary of the method: as §3
[10] = tested on: Human immunodeficiency virus 1; test: Antiviral activity against HIV1 clade A/E ID12 infected in PHA-stimulated human PBMC assessed as inhibition of p24 production after 10 to 12 days by ELISA; format: functional, organism-based; conditions: Human immunodeficiency virus 1, clade A/E ID12; summary of the method: as §3
[11] = tested on: Human immunodeficiency virus 1; test: Antiviral activity against HIV1 group O BCF06 infected in PHA-stimulated human PBMC assessed as inhibition p24 production after 10 to 12 days by ELISA; format: functional, organism-based; conditions: Human immunodeficiency virus 1, group O BCF06; summary of the method: as §3
[12] = Selectivity index, CC50 for human CEM cells to IC50 for HIV1 3B; format: functional, CCRF-CEM
Summary of the method: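 Ratio of CC₅₀ (Coulter count, mock-infected CEM) to EC₅₀ (CEM, HIV-1 IIIB, microscopic syncytia scoring at day 4).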

[13] = Cytotoxicity against human CEM cells by coulter counter analysis; format: cell-based; conditions: CEM (CCRF-CEM) cells
Summary of the method: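 Mock-infected CEM cultures with compound, cell number counted by Coulter counter as percent of untreated control. CC₅₀ (50% reduction in proliferation) was read from plots against concentration. Values are means of two experiments in triplicate.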

[14] = tested on: Human immunodeficiency virus 1; test: Antiviral activity against HIV1 harboring reverse transcriptase E138K mutant infected in human MT-4 cells assessed as inhibition of virus-induced cytopathicity after 4 days by MTT assay; format: functional, organism-based; conditions: Human immunodeficiency virus 1, MT4, 96 h
Summary of the method: (§4)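 MT-4 cells at 1 × 10⁵ cells/mL were infected with RT-mutant HIV-1 at a multiplicity of infection of 0.02. They were plated at once with serial compound dilutions (DMSO stocks of 50 mM or higher). […] Virus stocks had been titrated in MT-4 cells as CCID50.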

[15] = tested on: Human immunodeficiency virus 1; test: Antiviral activity against HIV1 harboring reverse transcriptase Y188L mutant infected in human MT-4 cells assessed as inhibition of virus-induced cytopathicity after 4 days by MTT assay; format: functional, organism-based; conditions: Human immunodeficiency virus 1, MT4, 96 h; summary of the method: as §4
[16] = tested on: Human immunodeficiency virus 1; test: Antiviral activity against HIV1 harboring reverse transcriptase Y181C mutant infected in human MT-4 cells assessed as inhibition of virus-induced cytopathicity after 4 days by MTT assay; format: functional, organism-based; conditions: Human immunodeficiency virus 1, MT4, 96 h; summary of the method: as §4
[17] = tested on: Human immunodeficiency virus 1; test: Antiviral activity against […] harboring reverse transcriptase K103N mutant infected in human MT-4 cells assessed as inhibition of virus-induced cytopathicity after 4 days by MTT assay; format: functional, organism-based; conditions: Human immunodeficiency virus 1, MT4, 96 h; summary of the method: as §4
[18] = tested on: Human immunodeficiency virus 1; test: Antiviral activity against HIV1 harboring reverse transcriptase L100I mutant infected in human MT-4 cells assessed as inhibition of virus-induced cytopathicity after 4 days by MTT assay; format: functional, organism-based; conditions: Human immunodeficiency virus 1, MT4, 96 h; summary of the method: as §4
[19] = tested on: Human immunodeficiency virus 1; test: Antiviral activity against wild type HIV1 3B infected in human MT-4 cells assessed as inhibition of virus-induced cytopathicity after 4 days by MTT assay; format: functional, organism-based; conditions: Human immunodeficiency virus 1, 3B, MT4, 96 h
Summary of the method: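 MT-4 cells at 1 × 10⁵ cells/mL, infected at MOI 0.02 (virus titrated as CCID₅₀ in MT-4), dispensed immediately onto serial compound concentrations (DMSO stocks ≥50 mM). Viable cells counted by MTT after 4 days at 37 °C. EC₅₀ is the concentration giving 50% protection of cell viability. Values are means of at least three experiments.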

[20] = tested on: Human immunodeficiency virus type 1 reverse transcriptase (Human immunodeficiency virus 1), Q72547 [K103N]; test: Ratio of compound IC50 to efavirenz IC50 for HIV1 reverse transcriptase K103N mutant

Row | SMILES | EC50 [1] | EC50 [2] | IC50 [3] | IC50 [4] | IC50 [5] | IC50 [6] | EC50 [7] | EC50 [8] | EC50 [9] | EC50 [10] | EC50 [11] | Selectivity Index [12] | CC50 [13] | EC50 [14] | EC50 [15] | EC50 [16] | EC50 [17] | EC50 [18] | EC50 [19] | Ratio IC50 [20]
1 | Cc1cc(C)cc(S(=O)(=O)c2c(C(=O)NCN3CCCC3)[nH]c3ccc(Cl)cc23)c1 | > 2000 nM | 3.3 nM | 442 nM | 96 nM | 26 nM | 12 nM | 0.1 nM | 0.1 nM | 0.1 nM | 0.3 nM | 0.2 nM | 3333 | 11000 nM | – | – | – | – | – | – | –
2 | Cc1cc(C)cc(S(=O)(=O)c2c(C(=O)NCCN3CCCC3)[nH]c3ccc(Cl)cc23)c1 | > 2000 nM | 17 nM | > 40000 nM | 660 nM | 248 nM | 80 nM | – | – | – | – | – | 418 | 7100 nM | 260 nM | > 1000 nM | 380 nM | 80 nM | 84 nM | 19 nM | –
3 | Cc1cc(C)cc(S(=O)(=O)c2c(C(=O)NCc3ccccc3)[nH]c3ccc([N+](=O)[O-])cc23)c1 | > 2000 nM | 6.2 nM | > 40000 nM | 459 nM | 14 nM | 17 nM | – | – | – | – | – | 1290 | 8000 nM | 16 nM | 470 nM | 54 nM | 11 nM | 7 nM | 10 nM | –
4 | Cc1cc(C)cc(S(=O)(=O)c2c(C(=O)NCCOc3ccccc3)[nH]c3ccc(Cl)cc23)c1 | > 10000 nM | 26 nM | > 40000 nM | > 40000 nM | > 40000 nM | 2390 nM | – | – | – | – | – | 7962 | 207000 nM | 380 nM | > 1000 nM | > 1000 nM | > 1000 nM | 440 nM | 300 nM | –
5 | Cc1cc(C)cc(S(=O)(=O)c2c(C(=O)NCc3ccccc3)[nH]c3ccc(Br)cc23)c1 | > 2000 nM | 5.7 nM | > 40000 nM | 1850 nM | 273 nM | 1050 nM | – | – | – | – | – | 30175 | 172000 nM | 51 nM | ≥ 450 nM | 59 nM | 15 nM | 11 nM | 16 nM | –
6 | Cc1cc(C)cc(S(=O)(=O)c2c(C(=O)NCCc3ccccc3)[nH]c3ccc(Cl)cc23)c1 | > 50000 nM | 5.7 nM | > 40000 nM | 10400 nM | 27 nM | 77 nM | – | – | – | – | – | 32456 | 185000 nM | 65 nM | > 1000 nM | 100 nM | 52 nM | 19 nM | 21 nM | –
7 | Cc1cc(C)cc(S(=O)(=O)c2c(C(=O)NCN3CCOCC3)[nH]c3ccc(Cl)cc23)c1 | > 2000 nM | 1.9 nM | 5480 nM | 512 nM | 117 nM | 54 nM | 0.1 nM | 0.1 nM | 0.5 nM | 0.3 nM | 0.9 nM | 5789 | 11000 nM | 14 nM | 440 nM | 23 nM | 11 nM | 8 nM | 3.2 nM | –
8 | Cc1cc(C)cc(S(=O)(=O)c2c(C(=O)NCCn3cccc3)[nH]c3ccc(Cl)cc23)c1 | > 10000 nM | 6.5 nM | > 40000 nM | 85 nM | 34 nM | 14 nM | 2.1 nM | 2.3 nM | 3.5 nM | 2.9 nM | 3.2 nM | 8308 | 54000 nM | 18 nM | > 1000 nM | 67 nM | 15 nM | 11 nM | 15 nM | –
9 | Cc1cc(C)cc(S(=O)(=O)c2c(C(=O)NCc3ccccc3)[nH]c3ccc(Cl)cc23)c1 | > 10000 nM | 5.7 nM | > 40000 nM | > 40000 nM | 15 nM | 21 nM | – | – | – | – | – | – | 244000 nM | 18 nM | 480 nM | 46 nM | 11 nM | 6.1 nM | 11 nM | –
10 | Cc1cc(C)cc(S(=O)(=O)c2c(C(=O)NCN3CCCCC3)[nH]c3ccc(Cl)cc23)c1 | > 2000 nM | 1.3 nM | 581 nM | 120 nM | 37 nM | 8 nM | – | – | – | – | – | 7615 | 9900 nM | – | – | – | – | – | – | > 160

— ChEMBL document CHEMBL1765016, “Indolylarylsulfones as HIV-1 non-nucleoside reverse transcriptase inhibitors: new cyclic substituents at indole-2-carboxamide” (J Med Chem, 2011)
